According to article PMC12207910 (European journal of pharmaceutical sciences : official …, 2024):
Where two headings read alike, the source gives them in different places. Non-standard residues stand in square brackets, D forms with d. Residues, ends and D or L forms follow the SMILES beside them. Dip = N[C@H](C(=O)O)C(c1ccccc1)c1ccccc1; hArg = N=C(N)NCCCC[C@H](N)C(=O)O; Agp = N=C(N)NC[C@H](N)C(=O)O

What was measured:
[1] = test system: human red blood cells (hRBC); experiment: Hemolytic activity; type: cell-based; conditions: concentration at which 50% hemolysis was observed
MRSA (ATCC BAA-1556) = conditions: cited from earlier work
S. aureus (ATCC 29213) [2] = conditions: cited from earlier work
[3] = test system: P. aeruginosa (ATCC 27883); conditions: cited from earlier work
E. coli (ATCC 25922) [4] = conditions: cited from earlier work
[5] = test system: human red blood cells (hRBC); conditions: cited from earlier work
E. coli (ATCC BAA-2452) = type: cell-based, Escherichia coli; conditions: E. coli (ATCC BAA-2452)
[6] = test system: E. coli (ATCC BAA-2452) biofilm; experiment: Antibiofilm activity, XTT assay; type: cell-based, Escherichia coli
How it was run: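 Bacterial suspensions at 5×10^5 CFU/mL in MH broth were grown 24 h at 37 °C to form biofilms, then washed twice with PBS. […] Biofilms were rewashed, then given XTT plus phenazine methosulfate for 1 h in the dark at 37 °C, and A492 was read. Percentage decrease versus untreated wells; triplicate, run twice.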

[7] = test system: E. coli (ATCC 25922) and E. coli (ATCC BAA-2452); experiment: Resistance development study, repeated exposure; type: cell-based; conditions: E. coli strains; 18 exposures
S. aureus (ATCC 29213) [8] = conditions: highest MIC of three independent experiments
[9] = test system: P. aeruginosa (ATCC 27883); conditions: highest MIC of three independent experiments
E. coli (ATCC 25922) [10] = conditions: highest MIC of three independent experiments
[11] = test system: Escherichia coli (ATCC BAA-2452), NDM-1
[12] = test system: Klebsiella pneumonia (ATCC 13883)
[13] = test system: Klebsiella pneumonia (ATCC BAA-2470), carbapenem resistant; conditions: Carbapenem resistant strain
[14] = test system: Acinetobacter baumannii (ATCC BAA1605), ciprofloxacin resistant; conditions: Ciprofloxacin resistant strain
[15] = test system: Pseudomonas aeruginosa (ATCC 10145)
[16] = test system: Pseudomonas aeruginosa (ATCC BAA-1744), imipenem resistant; conditions: Imipenem resistant strain

N=C(N)NCCC[C@@H]1NC(=O)[C@H](CCCNC(=N)N)NC(=O)[C@H](CCCNC(=N)N)NC(=O)[C@H](Cc2c[nH]c3ccccc23)NC(=O)[C@H](C(c2ccccc2)c2ccccc2)NC(=O)[C@H](Cc2c[nH]c3ccccc23)NC(=O)[C@H](CCCNC(=N)N)NC1=O [5a, c[Arg-Arg-Arg-Arg-Trp-Dip-Trp]] (cyclo([Dip]WRRRRW))
HC50 [1]: 220 µg/mL

N=C(N)NCCC[C@@H]1NC(=O)[C@H](CCCNC(=N)N)NC(=O)[C@H](Cc2c[nH]c3ccccc23)NC(=O)[C@H](C(c2ccccc2)c2ccccc2)NC(=O)[C@H](C(c2ccccc2)c2ccccc2)NC(=O)[C@H](CCCNC(=N)N)NC(=O)[C@H](CCCNC(=N)N)NC1=O [3c, c[Arg-Arg-Arg-Arg-Dip-Dip-Trp]] (cyclo([Dip][Dip]WRRRR))
HC50 [1]: 100 µg/mL

cyclo(RRRR[Dip][Dip][Dip]) [8a]
MIC MRSA (ATCC BAA-1556) (MRSA (ATCC BAA-1556)): 3.1 µg/mL | MIC S. aureus (ATCC 29213) (S. aureus (ATCC 29213) [2]): 3.1 µg/mL | MIC P. aeruginosa (ATCC 27883) [3]: 12.5 µg/mL | MIC E. coli (ATCC 25922) (E. coli (ATCC 25922) [4]): 12.5 µg/mL | HC50 [5]: 70 µg/mL

CC(C)C[C@@H]1NC(=O)[C@H](C(c2ccccc2)c2ccccc2)NC(=O)[C@H](CCCNC(=N)N)NC(=O)[C@H](CCCNC(=N)N)NC(=O)[C@H](CCCNC(=N)N)NC(=O)[C@H](CCCNC(=N)N)NC(=O)[C@H](C(c2ccccc2)c2ccccc2)NC1=O [6a, c[Arg-Arg-Arg-Arg-Dip-Leu-Dip]] (cyclo([Dip]L[Dip]RRRR))
HC50 [1]: 155 µg/mL

N=C(N)NCCC[C@@H]1NC(=O)[C@H](CCCNC(=N)N)NC(=O)[C@H](Cc2c[nH]c3ccccc23)NC(=O)[C@H](C(c2ccccc2)c2ccccc2)NC(=O)[C@H](C(c2ccccc2)c2ccccc2)NC(=O)[C@H](CCCNC(=N)N)NC1=O [1c, c[Arg-Arg-Arg-Dip-Dip-Trp]] (cyclo([Dip][Dip]WRRR))
HC50 [1]: 65 µg/mL

N=C(N)NCCCC[C@@H]1NC(=O)[C@H](CCCNC(=N)N)NC(=O)[C@H](CCCCNC(=N)N)NC(=O)[C@H](C(c2ccccc2)c2ccccc2)NC(=O)[C@H](Cc2c[nH]c3ccccc23)NC(=O)[C@H](C(c2ccccc2)c2ccccc2)NC(=O)[C@H](CCCNC(=N)N)NC1=O [7c, c[hArg-Arg-hArg-Arg-Dip-Trp-Dip]] (cyclo([Dip]W[Dip][hArg]R[hArg]R))
HC50 [1]: 160 µg/mL

N=C(N)NCCC[C@@H]1NC(=O)[C@H](CCCNC(=N)N)NC(=O)[C@H](CCCNC(=N)N)NC(=O)[C@H](C(c2ccccc2)c2ccccc2)NC(=O)[C@H](C(c2ccccc2)c2ccccc2)NC(=O)[C@H](Cc2c[nH]c3ccccc23)NC(=O)[C@H](CCCNC(=N)N)NC1=O [3a, c[Arg-Arg-Arg-Arg-Trp-Dip-Dip]] (cyclo([Dip][Dip]RRRRW))
HC50 [1]: 85 µg/mL

c[Arg-Arg-Arg-Arg-Nal-Nal-Nal] [8b]
MIC MRSA (ATCC BAA-1556) (MRSA (ATCC BAA-1556)): 3.1 µg/mL | MIC S. aureus (ATCC 29213) (S. aureus (ATCC 29213) [2]): 3.1 µg/mL | MIC P. aeruginosa (ATCC 27883) [3]: 12.5 µg/mL | MIC E. coli (ATCC 25922) (E. coli (ATCC 25922) [4]): 25 µg/mL | HC50 [5]: 80 µg/mL

N=C(N)NCCC[C@@H]1NC(=O)[C@H](CCCNC(=N)N)NC(=O)[C@H](C(c2ccccc2)c2ccccc2)NC(=O)[C@H](Cc2c[nH]c3ccccc23)NC(=O)[C@H](C(c2ccccc2)c2ccccc2)NC(=O)[C@H](CCCNC(=N)N)NC1=O [1b, c[Arg-Arg-Arg-Dip-Trp-Dip]] (cyclo([Dip]RRR[Dip]W))
HC50 [1]: 75 µg/mL

N=C(N)NC[C@@H]1NC(=O)[C@H](CNC(=N)N)NC(=O)[C@H](CNC(=N)N)NC(=O)[C@H](C(c2ccccc2)c2ccccc2)NC(=O)[C@H](Cc2c[nH]c3ccccc23)NC(=O)[C@H](C(c2ccccc2)c2ccccc2)NC(=O)[C@H](CNC(=N)N)NC1=O [7a, c[Agp-Agp-Agp-Agp-Dip-Trp-Dip]] (cyclo([Agp][Agp][Agp][Agp][Dip]W[Dip]))
HC50 [1]: 240 µg/mL

N=C(N)NCCC[C@@H]1NC(=O)[C@H](CCCNC(=N)N)NC(=O)[C@H](CCCNC(=N)N)NC(=O)[C@H](C(c2ccccc2)c2ccccc2)NC(=O)[C@H](C(c2ccccc2)c2ccccc2)NC(=O)[C@H](Cc2c[nH]c3ccccc23)NC1=O [1a, c[Arg-Arg-Arg-Trp-Dip-Dip]] (cyclo([Dip][Dip]RRRW))
HC50 [1]: 50 µg/mL

Polymyxin B
HC50 [1]: >500 µg/mL | MIC CaCl2 (E. coli (ATCC BAA-2452); CaCl2 2 mM): 0.7 µg/mL | MIC KCl (E. coli (ATCC BAA-2452); KCl […]): 0.7 µg/mL | MIC Control (E. coli (ATCC BAA-2452); MH media without salt ions or serum): 0.7 µg/mL | MIC MgCl2 (E. coli (ATCC BAA-2452); MgCl2 1 mM): 1.5 µg/mL | MIC NH4Cl (E. coli (ATCC BAA-2452); NH4Cl 6 mM): 0.7 µg/mL | MIC NaCl (E. coli (ATCC BAA-2452); NaCl 150 mM): 0.7 µg/mL | MIC FBS (25%) (E. coli (ATCC BAA-2452); fetal bovine serum 25%): 3.1 µg/mL | reduction in biofilm mass ([6]; at 2× the MIC): 61% | reduction in biofilm mass ([6]; at MIC): 46% | change in MIC after repeated exposure (resistance development) [7]: negligible changes in the MIC values | MIC S. aureus (ATCC 29213) (S. aureus (ATCC 29213) [8]): 0.7 µg/mL | MIC P. aeruginosa (ATCC 27883) [9]: 0.7 µg/mL | MIC E. coli (ATCC 25922) (E. coli (ATCC 25922) [10]): 0.7 µg/mL | MIC Escherichia coli (ATCC BAA-2452) [11]: 0.7 µg/mL | MIC Klebsiella pneumonia (ATCC 13883) [12]: 6.2 µg/mL | MIC Klebsiella pneumonia (ATCC BAA-2470) [13]: 1.5 µg/mL | MIC Acinetobacter baumannii (ATCC BAA1605) [14]: 0.7 µg/mL | MIC Pseudomonas aeruginosa (ATCC 10145) [15]: 0.7 µg/mL | MIC Pseudomonas aeruginosa (ATCC BAA-1744) [16]: 0.7 µg/mL
